Assay results taken from PMC4979993 (Nature structural & molecular biology, 2011).
“And” between values parts separate entries of the source, which are not always exact repeats. Equal entries are not always repeated. “Also recorded” adds a separate entry of the source.

What was measured:
[1] = system: amyloid fibrils; settings: previous bulk measurements; cited from earlier work
[2] = cited from earlier work
[3] = system: Aβ1–40; assay: cTCCD single-molecule analysis of Aβ1–40 aggregation; assay type: biochemical
Outline: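 Equimolar HiLyteFluor488- and HiLyteFluor647-labeled Aβ1–40 (2 μM) in SSPE pH 7.4, 37 °C, 200 rpm agitation; with or without clusterin at 1:1 molar. Sampled every 2–3 h and diluted to picomolar for two-colour confocal coincidence detection (1 ms bins, stage scanned 200 µm s⁻¹). Coincident bursts were scored as oligomers. Apparent size came from their brightness relative to non-coincident monomer bursts; n=3.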

[4] = system: Aβ1–40; assay: TIRFM imaging of species in Aβ1–40 aggregation; assay type: biochemical
Outline: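 Dual-label HiLyteFluor488/HiLyteFluor647 Aβ1–40 (monomer stocks in pH 12 NaOH, ice-sonicated 30 min) diluted into SSPE pH 7.4. Incubated 24 h at 37 °C with 200 rpm agitation. Human serum-derived clusterin was added at 4 h where used. Species on surface imaged by two-colour TIRFM (488 and 633 nm excitation, split-EMCCD, 7.9 frames s⁻¹). Sizes compared by two-sample, two-tailed, independent t-test.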

[5] = target: Aβ1–40 fibrils (Homo sapiens, UniProt P05067); assay: cTCCD analysis of disaggregation of Aβ1–40 fibrils; assay type: biochemical; settings: for ΔG° (dimer) / ΔG° (larger oligomer): from steady state apparent size distributions
Outline: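 Fibrils grown statically from 8 μM labeled Aβ1–40, 72 h, 37 °C. Pelleted at ~10,000×g for 30 min, washed twice in SSPE pH 7.4, then resuspended. Where used, AlexaFluor647-labeled human serum clusterin was incubated with fibrils 12–16 h at 21 °C and unbound removed by centrifugation (100–200 nM bound). Released species tracked by cTCCD to plateau (~50 h). Rates fitted with monomolecular dissociation functions.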

[6] = system: Aβ1–40 fibril formation; assay: Bulk aggregation / fibril formation of Aβ1–40; assay type: biochemical; settings: HiLyteFluor488 or HiLyteFluor647 label, control experiments
[7] = system: Aβ1–40 fibril formation; settings: cited from earlier work
[8] = system: Aβ1–40 oligomers; assay: Formation and persistence of clusterin:Aβ complexes; assay type: binding
Outline: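 HiLyteFluor488 or HiLyteFluor647-labeled Aβ1–40, from NaOH-solubilised monomer in SSPE pH 7.4, is aggregated at 37 °C, 200 rpm, with AlexaFluor647-labeled human serum clusterin at 1:1 molar ratio, or released from pre-formed clusterin-bound fibrils. Complexes are diluted to […] at 21 °C and sampled over time by two-colour coincidence detection (cTCCD). Persistence is compared by two-tailed t-tests.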

[9] = Disaggregation, without clusterin, n=3, s.d.
[10] = Disaggregation, without clusterin, n=12, s.d.
[11] = without clusterin, disaggregation, n=12
[12] = with clusterin, disaggregation, n=8

**Q.** What does the source list for amyloid-β1–40 [Aβ1–40]?
**A.** free energy of the formation of amyloid fibrils [1]: –36 kJ mol^−1; Aβ1–40 clearance time in vivo [2]: ~ 14 h; Aβ1–40 production time in vivo [2]: ~ 15 h; oligomers as share of total number of molecules ([3]; 30 nM Aβ1–40, 37 °C): approximately 1%; concentration of oligomers formed ([3]; 30 nM Aβ1–40, SSPE pH 7.4, 37 °C, agitation): 300 pM; distribution of apparent oligomer sizes ([3]; 600 nM – 2 µM and 30 nM, aggregation and disaggregation): decreased exponentially with increasing apparent size; also recorded: effectively the same as that formed at a concentration of 30 nM; also recorded: approximately exponential decrease with apparent size; oligomers as share of total molecules at peak ([3]; 2 μM Aβ1–40, 37 °C): approximately 1%; decrease in monomer concentration during growth phase of fibril formation ([3]; 2 μM Aβ1–40, 37 °C, agitation): 75%; peak concentration of stable oligomeric species ([3]; 2 μM Aβ1–40, SSPE pH 7.4, 37 °C, agitation): ~ 20 nM; ΔG° (dimer) ([3]; Aggregation, without clusterin, from steady state apparent size distributions, n=4, s.d.): −23.0 ± 2.9 (4) kJ mol^−1; range of oligomer sizes formed ([3]; cTCCD, apparent size): dimers to 50mers; stability of the majority of soluble oligomeric species ([3]; ~25–50 pM, 21 °C): over three; average size of species present ([4]; 2 μM Aβ1–40 without clusterin, 24 h aggregation, s.e.m.): 1400 ± 200 nm; ΔG° (dimer) [5, 9]: −18.2 ± 0.5 (3) kJ mol^−1; ΔG° (larger oligomer) [5, 10]: −38.9 ± 2.7 (12) kJ mol^−1; ΔH° (dimer) [5, 9]: −43.8 ± 24.5 (3) kJ mol^−1; ΔS° dimer [5, 9]: −80.8 ± 83.5 (3) kJ mol^−1; ΔH° (larger oligomer) [5, 10]: −29.1 ± 0.3 (12) kJ mol^−1; ΔS° larger than dimer [5, 10]: 28.3 ± 1.1 (12) kJ mol^−1; Final concentration of all species [5, 11]: 270 ± 20 (12) nM; Final concentration of oligomeric species [5, 11]: 0.16 ± 0.06 (12) nM; effect of fluorophores on bulk aggregation behavior [6]: neither fluorophore had any appreciable effect on the bulk aggregation behavior

**Q.** With “clusterin: extracellular chaperone protein, extracted from human serum” as the substance, how does the “effect on distribution of the sizes of Aβ1–40 oligomers” value ([3]; in presence of clusterin) read?
**A.** not substantially altered

**Q.** And the “reduction in average size of species present” value ([4]; 2 μM Aβ1–40, 24 h aggregation, 2 µM clusterin added at 4 h, P-value 0.01)?
**A.** approximately 50%

**Q.** What about the “effect on fibril formation, bulk measurements” value [7] of the same substance?
**A.** strongly inhibits fibril formation

**Q.** And the “ΔG° (dimer)” value ([5]; Disaggregation, with clusterin, n=4, s.d.)?
**A.** −25.8 ± 2.6 kJ mol^−1 and −25.8 ± 2.6 (4) kJ mol^−1

**Q.** And the “ΔG° (larger oligomer)” value ([5]; Disaggregation, with clusterin, n=12, s.d.)?
**A.** −43.9 ± 1.0 kJ mol^−1 and −43.9 ± 1.0 (12) kJ mol^−1

**Q.** What about the “effect on rate and extent of fibril disaggregation” value ([5]; clusterin bound to Aβ fibrils) of the same substance?
**A.** decrease both the rate and the extent of fibril disaggregation

**Q.** And the “Rate of clusterin release” value ([5]; with clusterin, disaggregation of fibrils, n=3, s.e.m.)?
**A.** (9.8 ± 0.9)×10^−7 (3) s^−1

**Q.** What about the “Final soluble clusterin concentration” value ([5]; with clusterin, disaggregation, n=3) of the same substance?
**A.** 90 ± 14 (3) nM

**Q.** And the “Final concentration of all species” value [5, 12]?
**A.** 120 ± 20 (8) nM

**Q.** What about the “Final concentration of oligomeric species” value [5, 12] of the same substance?
**A.** 0.42 ± 0.1 (8) nM

**Q.** And the “effect on monomer concentration” value ([5]; with vs without clusterin, plateau region, n=8, P-value 0.0003, t-test)?
**A.** decreased monomer concentration

**Q.** What about the “effect on oligomer concentration / total oligomer population” value ([5]; with vs without clusterin, plateau region, n=8, P-value 0.002, t-test) of the same substance?
**A.** increased oligomer concentration; also recorded: increase in the total oligomer population

**Q.** And the “binding to soluble oligomers” value ([8]; all oligomers found during aggregation and disaggregation)?
**A.** all of which interact with clusterin to form long-lived, stable complexes; also recorded: binds to all members of the ensemble of soluble oligomers

**Q.** What about the “persistence of clusterin:Aβ complexes” value ([8]; formed at 100 nM, after dilution at picomolar concentrations) of the same substance?
**A.** over 200 h
